Screens deposited in PubChem BioAssay by Johns Hopkins Ion Channel Center.
RGS4 act = potentiators or activators of RGS4; HEK293 M3R/inducible RGS4, carbachol calcium flux Fluo4; hits give low values; B-score at 10 µM; AID 463111; 310,000 tested, 0.92% active;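 active means B-score of the integrated calcium signal more than 4 SD below the library mean, with starting fluorescence not abnormally high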;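 further: negative B-score means reduced calcium response which marks RGS4 activation or potentiation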
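Also added: carbachol at ECmax as muscarinic agonist stimulus; Assay system: HEK293 cells with stable M3R and inducible RGS4; Timing: overnight RGS4 induction, 30 min dye load 37 °C, 20 min compound RT; Measured by: Fluo4-AM (2 µM) calcium-flux fluorescence, kinetic read.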
RGS4 inh = inhibitors of human RGS4 | P49798 | HEK293 M3R/RGS4 inducible, Fluo-4 calcium flux; hits give high values; triggered by carbachol at its EC20 | B-score at 10 µM | 310,000 tested, 0.45% active | AID 463165;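 active means B-score, a plate-corrected calcium signal, over three deviations above library mean, with baseline fluorescence within five deviations of library mean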;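 further: RGS4 expression induced by doxycycline in cells with stable M3 receptor; B-score is computed from the integrated fluorescence ratio over baseline after carbachol; higher B-score means a larger calcium signal and so more RGS4 inhibition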
Target sequence (P49798 whole entry, looked up): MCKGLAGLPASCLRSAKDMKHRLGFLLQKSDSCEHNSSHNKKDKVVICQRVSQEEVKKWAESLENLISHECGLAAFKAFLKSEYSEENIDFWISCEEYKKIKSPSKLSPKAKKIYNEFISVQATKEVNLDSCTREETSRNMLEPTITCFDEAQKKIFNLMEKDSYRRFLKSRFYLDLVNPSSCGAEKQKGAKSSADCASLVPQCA
MrgX1 antagonist = blocks BAM8-22 activation of human MrgX1 receptor; MRGX1-HEK293 calcium flux, Fluo-4, BAM8-22 antagonism; hits give low values; B-score at 10 µM; AID 588676; 310,000 tested, 1.3% active;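 active means calcium-response B-score plate-corrected more than 3 library SD below zero, starting fluorescence within 5 deviations, no agonist response on first addition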;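 further: peak minus trough fluorescence over baseline after final BAM8-22 challenge near maximal dose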
Target sequence (Q96LB2 whole entry, looked up): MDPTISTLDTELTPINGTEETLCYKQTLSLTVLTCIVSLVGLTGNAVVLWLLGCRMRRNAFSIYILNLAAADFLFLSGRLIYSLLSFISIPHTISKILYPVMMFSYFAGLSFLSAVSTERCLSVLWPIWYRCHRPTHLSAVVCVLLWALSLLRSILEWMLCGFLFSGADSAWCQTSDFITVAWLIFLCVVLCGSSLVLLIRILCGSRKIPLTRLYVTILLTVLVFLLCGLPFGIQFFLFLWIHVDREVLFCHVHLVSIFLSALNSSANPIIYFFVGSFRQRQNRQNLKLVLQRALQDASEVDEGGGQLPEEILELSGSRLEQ
MrgX1 PAM = human MrgX1 positive allosteric modulation, primary screen | Q96LB2 | MrgX1-HEK293, Fluo-4 calcium flux, FDSS; hits give high values | B-score at 10 µM | 310,000 tested, 0.63% active | AID 588675;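 active means plate-corrected calcium response at least 3 library SD above typical, normal starting fluorescence, not activating the receptor alone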;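 further: compound read alongside a low EC10 to EC30 dose of BAM8-22 agonist; peak minus trough fluorescence over baseline measured at the second addition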
MrgX1 ag = human MrgX1 receptor agonism, primary screen; Q96LB2; MrgX1-HEK293 cells, Fluo-4 calcium fluorescence, agonist mode; hits give high values; B-score at 10 µM; 310,000 tested, 0.44% active;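 active means calcium response B-score plate-corrected fluorescence ratio at least 3 library SD, with starting fluorescence B-score inside 5 SD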
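times = overnight plating, then 30 min 37 °C plus 30 min room-temperature dye loading | assay system = stable human MrgX1 HEK293 cell line | input = fifteen thousand cells per well | signal = kinetic calcium dye fluorescence, Fluo-4 NW | dosing = compound delivered in addition one of three | read-out = B-scored fluorescence response ratio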
The depositor's hits bear a star; i = inactive; . = no result shown. An excerpt weighted towards active compounds, which were near 3.5% of everything screened.

SMILES	RGS4 act	RGS4 inh	MrgX1 antagonist	MrgX1 PAM	MrgX1 ag
O=C(CCN1CCc2ccccc2C1)Nc1ccc2c(c1)OCO2	i	i	i	i	i
Cc1ccc(-n2nc3c(SCCN4CCOCC4)nnc(C)c3c2C)cc1	i	i	i	i	i
CCOC(=O)c1sc(N2C(=O)C(O)=C(C(=O)c3ccco3)C2c2ccco2)nc1C (stereo not drawn)	i	i	i	i	i
CC1CCN(Cc2cc(=O)oc3cc4c(cc23)CCCC4)CC1	i	i	i	8.5*	i
CCOC(=O)N1CCN(C(=O)CSCC(=O)Nc2nc(-c3ccccc3)cs2)CC1	i	i	i	i	i
COc1ccc(N2CCN(CCCNC(=O)C(=O)c3c(C)n(C)c4ccccc34)CC2)cc1	i	i	i	i	i
COc1ccccc1NC(=O)/C(C#N)=C/c1cc([N+](=O)[O-])ccc1N1CCCC1	i	i	-6.6*	i	i
Nc1nc(-c2ccccc2)c(-c2ccc([N+](=O)[O-])cc2)s1	i	i	-5.1*	i	i
Cc1ccc(C)c(-n2c3nc(=O)[nH]c(=O)c-3cc3cc([N+](=O)[O-])ccc32)c1	.	.	i	i	34*
N#Cc1c(C(F)(F)F)cc(-c2cccc(Cl)c2)[nH]c1=O	i	i	i	i	i
CC(=O)C1C(c2ccc(C)cc2)c2c(noc2C)CC1(C)O (stereo not drawn)	i	i	i	i	i
NC(=O)c1sc2nc(-c3cccs3)ccc2c1N	i	i	i	i	i
Cn1cnc2c(NCc3ccco3)ncnc21	i	i	i	i	i
S=C(NNc1ccnc2cc(Cl)ccc12)Nc1ccccc1Cl	i	i	i	6.7*	i
COc1ccc(/C=C2\Oc3cc(OCC(=O)N4CCC[C@H]4C(=O)O)ccc3C2=O)c(OC)c1	i	i	i	i	i
O=C1NCC(c2ccccc2)C1C(=O)N/N=C\c1ccc(-c2ccc(Cl)c(Cl)c2)o1 (stereo not drawn)	i	9*	i	i	i
O=[N+]([O-])c1cncc([N+](=O)[O-])c1Nc1ccccc1Cl	i	i	i	i	i
CC(C)C(=O)Nc1ccc(C(=O)NNC(=S)NC(=O)c2cccs2)cc1	i	i	i	i	i
CCCOc1ccc(C(=O)NNC(=S)NC(=O)c2cc(-c3ccccc3)nc3ccccc23)cc1	-9.3*	i	-4.7*	i	i
CCCC1=Nc2cc(C(=O)N3CCN(c4ccccn4)CC3)ccc2Sc2ccc(C)cc21	-7.5*	i	i	i	i
Cc1[nH]c(=O)[nH]c(=O)c1CSc1nnc(CCCCCNC(=O)OC(C)(C)C)o1	i	i	i	i	i
CC1CC(C)CN(CCCNC(=O)c2cc3c(=O)[nH]c4ccccc4c3n2C)C1 (stereo not drawn)	i	i	i	i	i
CCC(C)[C@H]1CNCCN1CCc1cc(C(F)(F)F)cc(C(F)(F)F)c1 (stereo partly drawn)	i	i	i	i	i
C=CCn1c(=O)c(C(=O)NCCNCC)c(O)c2ccccc21	i	i	i	i	i
Nc1c(C(=O)Nc2ccc(F)cc2)sc2nc(-c3ccco3)ccc12	i	i	-4.9*	i	i
SMILES	RGS4 act	RGS4 inh	MrgX1 antagonist	MrgX1 PAM	MrgX1 ag
O=[N+]([O-])c1ccc(Sc2cccc[n+]2[O-])c2nonc12	-8.4*	i	.	.	.
CC(=O)NCC(=O)N(c1c(C)n(C)n(-c2ccccc2)c1=O)C1(C(=O)NC2CCCC2)CCCCC1	i	i	i	15*	i
Clc1ccc2c(c1)C(N1CCNCC1)Cc1ccccc1S2 (stereo not drawn)	-7.8*	i	i	i	i
CC(C)(C)C(=O)NC(=S)NNC(=O)C(c1ccccc1)c1ccccc1	-7.4*	i	i	i	156*
CC(C)C(C)NC(=O)CN1C(=O)NC2(CCc3ccccc32)C1=O (stereo not drawn)	i	i	i	i	i
CCN(CC)CCNC(=S)NC(=O)c1cn(-c2ccccc2)nc1-c1ccc(OC)cc1	i	i	i	i	i
N#C/C(=C\c1ccc([N+](=O)[O-])o1)c1nc2ccccc2[nH]1	i	i	-4.5*	i	i
N=C1/C(=C\c2ccc(OC(=O)c3ccccc3)cc2)C(=O)N=C2SC(N3CCOCC3)=NN12	i	i	-7.9*	i	i
CC(=O)/C(=N/Nc1ccc(Br)cc1)N1CCCc2ccccc21	-7.7*	i	i	i	i
Cc1ccc(N(C(=O)Cn2nnc3ccccc32)C(C(=O)NCc2ccco2)c2ccc(C)o2)cc1 (stereo not drawn)	i	i	.	.	.
CC(=O)c1ccc(OCC(O)CN2CCN(CCO)CC2)cc1 (stereo not drawn)	i	i	i	i	i
COc1cc(/C=C2\SC(=S)N(N(C)c3ccccc3)C2=O)ccc1O	i	i	i	i	34*
O=C(N/N=C/c1ccc(OC(F)F)cc1)c1cc[n+]([O-])cc1	i	i	-6*	i	i
O=c1c2ccccc2nc(/C=C/c2cc(Br)ccc2O)n1CCO	i	i	i	i	i
COc1cc(/C=C2\C(=N)N3N=CSC3=NC2=O)ccc1OS(=O)(=O)c1ccccc1[N+](=O)[O-]	i	i	i	i	39*
COc1ccc(N(CCC(=O)O)S(=O)(=O)c2ccc(C)cc2C)cc1	i	i	i	i	i
Cc1ccc(S(=O)(=O)N2[C@@H](c3ccccc3F)C(C(=O)O)=CC[C@H]2c2ccc(Cl)c(Cl)c2)cc1	.	.	i	12*	i
Cc1cc(C)n(CCCNC(=O)CCNS(=O)(=O)c2ccccc2C(F)(F)F)n1	i	i	i	i	i
COc1ccc(CNC(=O)CN(c2ccccc2)S(=O)(=O)c2ccccc2[N+](=O)[O-])cc1	i	i	i	i	i
Nc1ccc(/C=C/C(=O)c2ccco2)cc1	i	i	i	i	50*
O=C(CCNc1ccc(F)c(Cl)c1)c1ccco1	i	i	i	i	i
CN=c1scc(-c2cccs2)n1/N=C/c1ccc(O)c(O)c1O	i	i	i	14*	i
O=C(O)Cc1ccc(NC(=O)C2CC=CCC2C(=O)O)cc1 (stereo not drawn)	i	i	-8.3*	i	i
CC(C)(C)c1ccc(C(=O)NC(=S)NNC(=O)c2cccs2)cc1	i	i	i	i	47*
